Measurements published in ChEMBL document CHEMBL4732057, “Design, synthesis and biological evaluation of second-generation benzoylpiperidine derivatives as reversible monoacylglycerol lipase (MAGL) inhibitors” (Eur J Med Chem, 2021).
Activity calls are given as the source filed them. The rule behind the calls is not given here.

Tests used:
Cannabinoid receptor 2 = Cannabinoid receptor 2 (Homo sapiens, UniProt P34972); experiment: Displacement of [3H]CP55940 from human CB2 receptor at 10 uM incubated for 90 mins by radioligand binding assay
Sequence of Cannabinoid receptor 2 (P34972 whole entry): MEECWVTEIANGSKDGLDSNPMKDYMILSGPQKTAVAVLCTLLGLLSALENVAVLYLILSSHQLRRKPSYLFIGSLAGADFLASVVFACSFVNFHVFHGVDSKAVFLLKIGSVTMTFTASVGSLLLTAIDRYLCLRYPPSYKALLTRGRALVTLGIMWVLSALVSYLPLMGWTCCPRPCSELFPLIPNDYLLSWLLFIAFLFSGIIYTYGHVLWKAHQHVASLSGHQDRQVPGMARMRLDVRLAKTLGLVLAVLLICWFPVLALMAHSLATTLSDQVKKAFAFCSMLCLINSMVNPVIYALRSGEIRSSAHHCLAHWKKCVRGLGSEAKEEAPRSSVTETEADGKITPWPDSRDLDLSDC
Outline: (§1)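 Membranes expressing hCB1 or hCB2 in 50 mM Tris-HCl, 2.5 mM EDTA, 5 mM MgCl2, 0.5% BSA, pH 7.4, incubated with compound and 0.5 nM [3H]CP55,940 for 90 min at 30 °C. Nonspecific binding with 10 µM […]; filtered and counted. Screening at 10 µM; two experiments in triplicate.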

[1] = target: T1, Monoglyceride lipase (Homo sapiens) (UniProt Q99685); experiment: Reversible inhibition of human recombinant MAGL using 4-nitrophenylacetate as substrate at 2 uM preincubated with enzyme for 60 mins followed by 40X dilution and 15 mins later incubated with substrate by microplate reader assay; conditions: time 75.0 min
T1 sequence (whole entry): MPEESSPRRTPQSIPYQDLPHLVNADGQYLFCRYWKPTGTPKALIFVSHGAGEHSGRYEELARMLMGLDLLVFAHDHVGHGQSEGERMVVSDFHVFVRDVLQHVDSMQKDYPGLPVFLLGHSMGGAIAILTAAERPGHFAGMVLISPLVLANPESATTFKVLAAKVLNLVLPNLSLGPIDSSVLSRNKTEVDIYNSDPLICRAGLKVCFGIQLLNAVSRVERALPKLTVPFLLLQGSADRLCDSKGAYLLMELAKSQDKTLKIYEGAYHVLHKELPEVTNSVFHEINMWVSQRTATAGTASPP
Outline: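 MAGL (880 ng) incubated 60 min at room temperature with compound at 2 µM in Tris pH 7.2, then diluted 40-fold in buffer. After 15 min, 4-NPA 500 µM stock added and activity read as in the main assay. Compared with 2000 nM and 50 nM undiluted; triplicates of two experiments.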

[2] = Cytotoxicity against cancer-derived human organoids in HGSOC patient assessed as reduction in cell viability up to 100 uM measured after 96 hrs by Celltiter-glo luminescent assay; format: functional, Neoplasm; conditions: dose microM <=100
Outline: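 Organoids from three HGSOC patients. Tissue digested with 2 mg/mL collagenase for 30 min, embedded in BME matrix and cultured. Treated at 100 µM, with carboplatin as positive control. Viability read by CellTiter-Glo luminescence.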

[3] = target: T2, Monoacylglycerol lipase ABHD6 (Homo sapiens, UniProt Q9BV23); experiment: Inhibition of human ABHD6 expressed in HEK293 cells using [3H]2-OG as substrate preincubated for 30 mins followed by substrate addition and measured after 5 mins by liquid scintillation spectroscopy; format: cell-based
T2 sequence (Q9BV23 whole entry): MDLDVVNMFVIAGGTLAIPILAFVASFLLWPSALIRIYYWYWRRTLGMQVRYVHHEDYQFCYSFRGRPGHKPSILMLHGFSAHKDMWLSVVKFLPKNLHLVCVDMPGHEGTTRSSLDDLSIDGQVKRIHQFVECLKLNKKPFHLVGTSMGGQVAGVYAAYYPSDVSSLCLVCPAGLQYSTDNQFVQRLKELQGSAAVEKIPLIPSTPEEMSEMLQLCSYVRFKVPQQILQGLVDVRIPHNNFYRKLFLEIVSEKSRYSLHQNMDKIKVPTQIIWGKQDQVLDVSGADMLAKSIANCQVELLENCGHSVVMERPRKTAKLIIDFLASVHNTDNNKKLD
Outline: (§2)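 Homogenate (40 µg) of HEK293 cells stably transfected with human ABHD6 or ABHD12, preincubated with compound 30 min at 37 °C in […], 0.1% BSA, pH 7.6. 2-OG 10 µM added for 5 min at 37 °C. Stopped with CHCl3:MeOH; aqueous tritium counted; blanks and nontransfected HEK293 hydrolysis subtracted. Screening at 10 µM.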

MDA-MB-231 = experiment: Antiproliferative activity against human MDA-MB-231 cells as reduction in cell growth measured after 96 hrs by Celltiter-glo luminescent assay; format: functional, cell-based; conditions: MDA-MB-231, 96 h
Outline: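 Cell lines kept at 37 °C, 5% CO2; 5 × 10^2 cells per well, compound added the day after seeding at 200 to 0.02 µM. Viability read after 96 h by CellTiter-Glo luminescence. IC50 from logistic dose-response curves, in triplicate; error bars are SD.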

[4] = target: T3, Lysophosphatidylserine lipase ABHD12 (Homo sapiens) (UniProt Q8N2K0); experiment: Inhibition of human ABHD12 expressed in HEK293 cells using [3H]2-OG as substrate at 10 uM preincubated for 30 mins followed by substrate addition and measured after 5 mins by liquid scintillation spectroscopy; format: cell-based; conditions: time 35.0 min; outline: as §2
T3 sequence (whole entry): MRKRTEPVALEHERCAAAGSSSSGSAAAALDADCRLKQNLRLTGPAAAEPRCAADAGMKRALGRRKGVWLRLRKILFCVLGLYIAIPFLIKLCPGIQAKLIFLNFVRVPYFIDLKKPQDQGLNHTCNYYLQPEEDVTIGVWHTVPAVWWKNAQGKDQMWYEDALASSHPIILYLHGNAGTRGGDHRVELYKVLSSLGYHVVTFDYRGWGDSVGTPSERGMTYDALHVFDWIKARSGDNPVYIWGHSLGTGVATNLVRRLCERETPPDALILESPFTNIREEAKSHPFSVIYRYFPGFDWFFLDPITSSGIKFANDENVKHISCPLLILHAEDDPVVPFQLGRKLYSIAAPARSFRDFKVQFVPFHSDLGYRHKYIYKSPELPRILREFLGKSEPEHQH

[5] = target: Cannabinoid receptor 1 (CB1) (Homo sapiens, UniProt P21554); experiment: Displacement of [3H]CP55940 from human CB1 receptor at 10 uM incubated for 90 mins by radioligand binding assay; conditions: probe [3H]CP55940; outline: as §1
Sequence of Cannabinoid receptor 1 (CB1) (P21554 whole entry): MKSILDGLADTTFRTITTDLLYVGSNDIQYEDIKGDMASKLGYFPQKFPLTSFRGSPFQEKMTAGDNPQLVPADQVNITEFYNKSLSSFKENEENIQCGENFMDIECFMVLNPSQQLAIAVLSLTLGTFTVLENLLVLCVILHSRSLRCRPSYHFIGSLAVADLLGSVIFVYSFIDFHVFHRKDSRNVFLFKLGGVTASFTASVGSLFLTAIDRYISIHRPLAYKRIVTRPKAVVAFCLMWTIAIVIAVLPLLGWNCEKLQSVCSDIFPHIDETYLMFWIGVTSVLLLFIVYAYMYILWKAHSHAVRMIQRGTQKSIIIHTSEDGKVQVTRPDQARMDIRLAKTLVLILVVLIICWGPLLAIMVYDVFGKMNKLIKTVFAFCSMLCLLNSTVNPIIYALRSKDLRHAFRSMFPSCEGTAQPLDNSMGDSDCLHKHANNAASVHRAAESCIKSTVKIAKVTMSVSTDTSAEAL

[6] = target: T4, Monoglyceride lipase (Mus musculus) (UniProt O35678); experiment: Inhibition of MAGL in mouse brain membrane at 10 uM preincubated for 25 mins followed by TAMRA-FP labeling addition and measured after 5 mins by competitive ABPP based analysis; format: cell membranes; conditions: time 30.0 min
T4 sequence (whole entry): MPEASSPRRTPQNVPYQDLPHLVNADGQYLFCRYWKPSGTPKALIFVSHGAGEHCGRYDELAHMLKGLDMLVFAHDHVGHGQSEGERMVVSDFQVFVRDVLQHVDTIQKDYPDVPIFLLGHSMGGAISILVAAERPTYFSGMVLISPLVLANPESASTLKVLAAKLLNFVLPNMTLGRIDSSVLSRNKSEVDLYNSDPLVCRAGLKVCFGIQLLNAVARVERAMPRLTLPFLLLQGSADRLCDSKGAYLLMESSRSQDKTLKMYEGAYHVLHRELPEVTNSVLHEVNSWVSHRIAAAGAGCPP
Outline: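 Mouse brain membranes, 4 mg/mL in PBS, preincubated 25 min at 25 °C with compound at 10 µM or a range of concentrations. Labelled 5 min with TAMRA-FP at 125 nM final. Proteins resolved on 11% SDS-PAGE and scanned for fluorescence.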

Monoglyceride lipase = target: T5, Monoglyceride lipase (Homo sapiens, UniProt Q99685); experiment: Competitive inhibition of human recombinant MAGL using varying concentration of 4-nitrophenylacetate as substrate incubated for 30 mins by microplate reader assay
T5 sequence (Q99685 whole entry): T1 sequence (whole entry)
Outline: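 MAGL 11 ng/well; 4-nitrophenol absorbance recorded. Data fitted by the mixed-model inhibition fit to give Ki.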

| Structure (SMILES) | inhibition (Cannabinoid receptor 2) | inhibition [1] | inhibition (INH) [2] | IC50 [3] | IC50 (MDA-MB-231) | inhibition [4] | inhibition at 1.5 h, 10 µM [5] | inhibition [6] | Ki (Monoglyceride lipase) |
| --- | --- | --- | --- | --- | --- | --- | --- | --- | --- |
| O=C(c1ccc(Sc2ccccc2)cc1)C1CCN(C(=O)c2cc(O)c(F)cc2F)CC1 | < 10% | Active | 42% | > 10 µM | 63 µM | 27% | < 10% | Active | 11 nM |
| O=C(c1ccc(Cc2ccccc2)cc1)C1CCN(C(=O)c2cc(O)c(F)cc2F)CC1 | < 10% | Active | 18% | > 10 µM | 65 µM | 28% | < 10% | Active | 30 nM |
| O=C(c1ccc(Cc2ccccc2)cc1)C1CCN(C(=O)c2cc(O)ccc2F)CC1 | < 10% | Active | 42% | > 10 µM | 25 µM | 20% | < 10% | Active | 37 nM |
| O=C(c1ccc(Sc2ccccc2)cc1)C1CCN(C(=O)c2cc(O)ccc2F)CC1 | < 10% | Active | 42% | > 10 µM | 43 µM | 26% | < 10% | Active | 27 nM |
